From ChEMBL document CHEMBL3797186, “Single Residue Substitutions That Confer Voltage-Gated Sodium Ion Channel Subtype Selectivity in the NaV1.7 Inhibitory Peptide GpTx-1” (J Med Chem, 2016)
pIC50: −log10 of the molar value. Positions of bridges follow the written chain, without caps; N, C: chain ends. Residues, ends and D or L forms follow the SMILES beside them.

Target: Sodium channel protein type 5 subunit alpha (Homo sapiens, UniProt Q14524)
Test: Inhibition of human Nav1.5 expressed in HEK293 cells assessed as inward peak current by ion-works quattro patch clamp electrophysiology method
Assay type: cell-based
How it was run: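 Stable HEK293 line expressing human NaV1.5, recorded by population patch clamp on the IonWorks Quattro.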

Sequence of Sodium channel protein type 5 subunit alpha (Q14524 whole entry): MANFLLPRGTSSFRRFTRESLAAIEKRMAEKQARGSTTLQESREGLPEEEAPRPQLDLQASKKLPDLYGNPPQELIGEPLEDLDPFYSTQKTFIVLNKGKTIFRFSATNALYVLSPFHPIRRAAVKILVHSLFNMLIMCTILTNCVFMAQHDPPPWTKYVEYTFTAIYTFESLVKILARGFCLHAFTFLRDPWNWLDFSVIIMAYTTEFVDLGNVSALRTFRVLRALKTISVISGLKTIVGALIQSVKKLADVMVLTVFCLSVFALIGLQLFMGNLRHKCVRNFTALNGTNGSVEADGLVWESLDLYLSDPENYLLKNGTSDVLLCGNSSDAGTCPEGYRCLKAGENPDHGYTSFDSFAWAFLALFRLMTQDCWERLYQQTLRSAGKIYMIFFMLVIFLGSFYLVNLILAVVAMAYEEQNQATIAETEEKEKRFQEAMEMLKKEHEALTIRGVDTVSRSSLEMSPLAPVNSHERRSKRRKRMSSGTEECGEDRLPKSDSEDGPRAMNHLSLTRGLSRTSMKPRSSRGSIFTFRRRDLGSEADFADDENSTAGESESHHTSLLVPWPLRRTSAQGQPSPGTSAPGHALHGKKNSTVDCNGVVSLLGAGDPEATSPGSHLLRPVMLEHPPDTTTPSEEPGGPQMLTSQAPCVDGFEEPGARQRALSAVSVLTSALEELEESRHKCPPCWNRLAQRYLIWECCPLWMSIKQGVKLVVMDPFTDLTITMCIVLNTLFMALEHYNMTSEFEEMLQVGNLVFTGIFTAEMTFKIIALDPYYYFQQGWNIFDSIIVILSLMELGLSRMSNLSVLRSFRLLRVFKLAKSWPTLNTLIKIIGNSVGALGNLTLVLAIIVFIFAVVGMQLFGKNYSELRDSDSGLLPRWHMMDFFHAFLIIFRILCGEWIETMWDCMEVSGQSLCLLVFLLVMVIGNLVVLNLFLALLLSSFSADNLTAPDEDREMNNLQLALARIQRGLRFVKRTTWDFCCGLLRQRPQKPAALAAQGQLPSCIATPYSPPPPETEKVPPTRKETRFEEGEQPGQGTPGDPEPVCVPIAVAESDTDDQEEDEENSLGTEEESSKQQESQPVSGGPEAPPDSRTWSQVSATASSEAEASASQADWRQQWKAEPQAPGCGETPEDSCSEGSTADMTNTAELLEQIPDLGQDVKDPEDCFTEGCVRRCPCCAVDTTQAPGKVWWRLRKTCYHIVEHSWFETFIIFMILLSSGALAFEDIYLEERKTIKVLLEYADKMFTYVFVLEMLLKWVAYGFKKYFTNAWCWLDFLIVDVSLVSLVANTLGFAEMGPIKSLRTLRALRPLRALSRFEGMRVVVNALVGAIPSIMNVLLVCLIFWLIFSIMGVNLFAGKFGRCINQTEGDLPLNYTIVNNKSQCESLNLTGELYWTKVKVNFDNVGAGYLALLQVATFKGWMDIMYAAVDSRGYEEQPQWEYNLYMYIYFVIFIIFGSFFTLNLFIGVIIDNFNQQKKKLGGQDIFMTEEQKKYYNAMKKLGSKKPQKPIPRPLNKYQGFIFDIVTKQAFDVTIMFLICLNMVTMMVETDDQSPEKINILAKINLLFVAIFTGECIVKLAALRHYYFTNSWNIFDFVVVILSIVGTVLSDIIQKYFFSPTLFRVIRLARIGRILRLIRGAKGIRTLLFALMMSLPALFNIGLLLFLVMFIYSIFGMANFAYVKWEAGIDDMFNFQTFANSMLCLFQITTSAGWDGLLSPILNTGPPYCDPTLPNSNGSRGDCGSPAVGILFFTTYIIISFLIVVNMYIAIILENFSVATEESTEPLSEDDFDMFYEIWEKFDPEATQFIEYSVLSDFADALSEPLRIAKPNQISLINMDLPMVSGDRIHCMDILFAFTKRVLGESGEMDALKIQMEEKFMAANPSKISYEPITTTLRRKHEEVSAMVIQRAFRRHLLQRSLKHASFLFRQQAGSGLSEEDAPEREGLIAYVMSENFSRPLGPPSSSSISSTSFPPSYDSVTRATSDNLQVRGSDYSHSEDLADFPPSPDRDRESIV

Compound | pIC50 | pIC50 (hek293)
CC[C@H](C)[C@@H]1NC(=O)[C@@H]2CSSC[C@@H]3NC(=O)[C@H](C(C)C)NC(=O)[C@H](CC(C)C)NC(=O)[C@H](CC(N)=O)NC(=O)[C@@H]4CCCN4C(=O)[C@H](CCCNC(=N)N)NC(=O)[C@H](CSSC[C@H](NC(=O)[C@@H](N)CC(=O)O)C(=O)N[C@@H](CC(C)C)C(=O)NCC(=O)N[C@@H](Cc4ccccc4)C(=O)N[C@@H](CCSC)C(=O)N[C@@H](CCCNC(=N)N)C(=O)N[C@@H](CCCCN)C(=O)N2)NC(=O)[C@H](CSSC[C@@H](C(=O)N[C@@H](CCCCN)C(=O)N[C@@H](Cc2ccc(O)cc2)C(=O)N[C@H](C(N)=O)C(C)C)NC(=O)[C@H](Cc2c[nH]c4ccccc24)NC(=O)[C@H](CCCCN)NC(=O)[C@H](Cc2cnc[nH]2)NC(=O)[C@H]([C@@H](C)O)NC(=O)[C@H](CCCNC(=N)N)NC(=O)[C@H](CO)NC3=O)NC(=O)[C@H](CCCCN)NC(=O)[C@H](CC(=O)O)NC(=O)[C@H](CC(N)=O)NC(=O)[C@H](CC(=O)O)NC(=O)[C@@H]2CCCN2C1=O (H-DCLGFMRKCIPDNDKCCRPNLVCSRTHKWCKYV-NH2; disulfide 2-17, 9-23, 16-30) | < 5.30 | –
CC[C@H](C)[C@@H]1NC(=O)[C@@H]2CSSC[C@@H]3NC(=O)[C@H](C(C)C)NC(=O)[C@H](CC(C)C)NC(=O)[C@H](CC(N)=O)NC(=O)[C@@H]4CCCN4C(=O)[C@H](CCCNC(=N)N)NC(=O)[C@H](CSSC[C@H](NC(=O)[C@@H](N)CC(=O)O)C(=O)N[C@@H](CC(C)C)C(=O)NCC(=O)N[C@@H](Cc4ccccc4)C(=O)N[C@@H](CCSC)C(=O)N[C@@H](CCCNC(=N)N)C(=O)N[C@@H](CCCCN)C(=O)N2)NC(=O)[C@H](CSSC[C@@H](C(=O)N[C@@H](CCCCN)C(=O)N[C@@H](Cc2ccc(O)cc2)C(N)=O)NC(=O)[C@H](Cc2c[nH]c4ccccc24)NC(=O)[C@H](CCCCN)NC(=O)[C@H](Cc2cnc[nH]2)NC(=O)[C@H]([C@@H](C)O)NC(=O)[C@H](CCCNC(=N)N)NC(=O)[C@H](CO)NC3=O)NC(=O)[C@H](CCCCN)NC(=O)[C@H](CC(=O)O)NC(=O)[C@H](CC(N)=O)NC(=O)[C@H](CC(=O)O)NC(=O)[C@@H]2CCCN2C1=O (H-DCLGFMRKCIPDNDKCCRPNLVCSRTHKWCKY-NH2; disulfide 2-17, 9-23, 16-30) | < 5.30 | –
CC[C@H](C)[C@@H]1NC(=O)[C@@H]2CSSC[C@@H]3NC(=O)[C@H](C(C)C)NC(=O)[C@H](CC(C)C)NC(=O)[C@H](CC(N)=O)NC(=O)[C@@H]4CCCN4C(=O)[C@H](CCCNC(=N)N)NC(=O)[C@H](CSSC[C@H](NC(=O)[C@@H](N)CC(=O)O)C(=O)N[C@@H](CC(C)C)C(=O)NCC(=O)N[C@@H](Cc4ccccc4)C(=O)N[C@@H](CCSC)C(=O)N[C@@H](CCCNC(=N)N)C(=O)N[C@@H](CCC(=O)O)C(=O)N2)NC(=O)[C@H](CSSC[C@@H](C(=O)N[C@@H](CCCCN)C(=O)N[C@@H](Cc2ccc(O)cc2)C(=O)N[C@H](C(=O)N[C@@H](Cc2ccccc2)C(N)=O)C(C)C)NC(=O)[C@H](Cc2c[nH]c4ccccc24)NC(=O)[C@H](CCCCN)NC(=O)[C@H](Cc2cnc[nH]2)NC(=O)[C@H]([C@@H](C)O)NC(=O)[C@H](CCCNC(=N)N)NC(=O)[C@H](CO)NC3=O)NC(=O)[C@H](CCCCN)NC(=O)[C@H](CC(=O)O)NC(=O)[C@H](CC(N)=O)NC(=O)[C@H](CC(=O)O)NC(=O)[C@@H]2CCCN2C1=O (H-DCLGFMRECIPDNDKCCRPNLVCSRTHKWCKYVF-NH2; disulfide 2-17, 9-23, 16-30) | < 5.30 | –
CC[C@H](C)[C@@H]1NC(=O)[C@@H]2CSSC[C@@H]3NC(=O)[C@H](C(C)C)NC(=O)[C@H](CC(C)C)NC(=O)[C@H](CC(N)=O)NC(=O)[C@@H]4CCCN4C(=O)[C@H](CCCNC(=N)N)NC(=O)[C@H](CSSC[C@H](NC(=O)[C@@H](N)CC(=O)O)C(=O)N[C@@H](CC(C)C)C(=O)NCC(=O)N[C@@H](Cc4ccccc4)C(=O)N[C@@H](CCSC)C(=O)N[C@@H](CCCNC(=N)N)C(=O)N[C@@H](CCCCN)C(=O)N2)NC(=O)[C@H](CSSC[C@@H](C(=O)N[C@@H](CCCCN)C(=O)N[C@@H](Cc2ccc(O)cc2)C(=O)N[C@H](C(=O)N[C@@H](Cc2ccccc2)C(=O)O)C(C)C)NC(=O)[C@H](Cc2c[nH]c4ccccc24)NC(=O)[C@H](CCCCN)NC(=O)[C@H](Cc2cnc[nH]2)NC(=O)[C@H]([C@@H](C)O)NC(=O)[C@H](CCCNC(=N)N)NC(=O)[C@H](CO)NC3=O)NC(=O)[C@H](CCCCN)NC(=O)[C@H](CC(=O)O)NC(=O)[C@H](CC(N)=O)NC(=O)[C@H](CC(=O)O)NC(=O)[C@@H]2CCCN2C1=O (stereo in doubt; 158) | – | < 5.30
CSCC[C@@H]1NC(=O)[C@H](Cc2ccccc2)NC(=O)CNC(=O)[C@H](CC(C)C)NC(=O)[C@@H](NC(=O)[C@@H](N)CC(=O)O)CSSC[C@@H]2NC(=O)[C@@H]3CSSC[C@@H](C(=O)N[C@@H](CCCCN)C(=O)N[C@@H](Cc4ccc(O)cc4)C(=O)N[C@H](C(=O)N[C@@H](Cc4ccccc4)C(N)=O)C(C)C)NC(=O)[C@H](Cc4c[nH]c5ccccc45)NC(=O)[C@H](CCCCN)NC(=O)[C@H](Cc4cnc[nH]4)NC(=O)[C@H]([C@@H](C)O)NC(=O)[C@H](CCCNC(=N)N)NC(=O)[C@H](CO)NC(=O)[C@H](CSSC[C@H](NC(=O)[C@H](CCCCN)NC(=O)[C@H](CCCNC(=N)N)NC1=O)C(=O)N[C@@H](CO)C(=O)N1CCC[C@H]1C(=O)N[C@@H](CC(=O)O)C(=O)N[C@@H](CC(N)=O)C(=O)N[C@@H](CC(=O)O)C(=O)N[C@@H](CCCCN)C(=O)N3)NC(=O)[C@H](C(C)C)NC(=O)[C@H](CC(C)C)NC(=O)[C@H](CC(N)=O)NC(=O)[C@@H]1CCCN1C(=O)[C@H](CCCNC(=N)N)NC2=O (H-DCLGFMRKCSPDNDKCCRPNLVCSRTHKWCKYVF-NH2; disulfide 2-17, 9-23, 16-30) | < 5.57 | –
CC[C@H](C)[C@@H]1NC(=O)[C@@H]2CSSC[C@@H]3NC(=O)[C@H](C(C)C)NC(=O)[C@H](CC(C)C)NC(=O)[C@H](CC(N)=O)NC(=O)[C@@H]4CCCN4C(=O)[C@H](CCCNC(=N)N)NC(=O)[C@H](CSSC[C@H](NC(=O)[C@@H](N)CC(=O)O)C(=O)N[C@@H](CC(C)C)C(=O)NCC(=O)N[C@@H](Cc4ccccc4)C(=O)N[C@@H](CCSC)C(=O)N[C@@H](CCCNC(=N)N)C(=O)N[C@@H](CCCCN)C(=O)N2)NC(=O)[C@H](CSSC[C@@H](C(=O)N[C@@H](CCCCN)C(=O)N[C@@H](Cc2ccc(O)cc2)C(=O)N[C@H](C(=O)N[C@@H](Cc2ccccc2)C(N)=O)C(C)C)NC(=O)[C@H](Cc2c[nH]c4ccccc24)NC(=O)[C@H](CCCCN)NC(=O)[C@H](Cc2c[nH]c4ccccc24)NC(=O)[C@H]([C@@H](C)O)NC(=O)[C@H](CCCNC(=N)N)NC(=O)[C@H](CO)NC3=O)NC(=O)[C@H](CCCCN)NC(=O)[C@H](CC(=O)O)NC(=O)[C@H](CC(N)=O)NC(=O)[C@H](CC(=O)O)NC(=O)[C@@H]2CCCN2C1=O (H-DCLGFMRKCIPDNDKCCRPNLVCSRTWKWCKYVF-NH2; disulfide 2-17, 9-23, 16-30) | < 5.30 | –
CSCC[C@@H]1NC(=O)[C@H](Cc2ccccc2)NC(=O)CNC(=O)[C@H](CC(C)C)NC(=O)[C@@H](NC(=O)[C@@H](N)CC(=O)O)CSSC[C@@H]2NC(=O)[C@@H]3CSSC[C@@H](C(=O)N[C@@H](CCCCN)C(=O)N[C@@H](Cc4ccc(O)cc4)C(=O)N[C@H](C(=O)N[C@@H](Cc4ccccc4)C(N)=O)C(C)C)NC(=O)[C@H](Cc4c[nH]c5ccccc45)NC(=O)[C@H](CCCCN)NC(=O)[C@H](Cc4cnc[nH]4)NC(=O)[C@H]([C@@H](C)O)NC(=O)[C@H](CCCNC(=N)N)NC(=O)[C@H](CO)NC(=O)[C@H](CSSC[C@H](NC(=O)[C@H](CCCCN)NC(=O)[C@H](CCCNC(=N)N)NC1=O)C(=O)N[C@@H](C(C)C)C(=O)N1CCC[C@H]1C(=O)N[C@@H](CC(=O)O)C(=O)N[C@@H](CC(N)=O)C(=O)N[C@@H](CC(=O)O)C(=O)N[C@@H](CCCCN)C(=O)N3)NC(=O)[C@H](C(C)C)NC(=O)[C@H](CC(C)C)NC(=O)[C@H](CC(N)=O)NC(=O)[C@@H]1CCCN1C(=O)[C@H](CCCNC(=N)N)NC2=O (H-DCLGFMRKCVPDNDKCCRPNLVCSRTHKWCKYVF-NH2; disulfide 2-17, 9-23, 16-30) | < 5.30 | –
CC[C@H](C)[C@@H]1NC(=O)[C@@H]2CSSC[C@@H]3NC(=O)[C@H](C(C)C)NC(=O)[C@H](CC(C)C)NC(=O)[C@H](CC(N)=O)NC(=O)[C@@H]4CCCN4C(=O)[C@H](CCCNC(=N)N)NC(=O)[C@H](CSSC[C@H](NC(=O)[C@@H](N)CC(=O)O)C(=O)N[C@@H](CC(C)C)C(=O)NCC(=O)N[C@@H](Cc4ccccc4)C(=O)N[C@@H](CCSC)C(=O)N[C@@H](CCCNC(=N)N)C(=O)N[C@@H](CCCCN)C(=O)N2)NC(=O)[C@H](CSSC[C@@H](C(=O)N[C@@H](CCCCN)C(=O)N[C@@H](CCCNC(=N)N)C(=O)N[C@H](C(=O)N[C@@H](Cc2ccccc2)C(N)=O)C(C)C)NC(=O)[C@H](Cc2c[nH]c4ccccc24)NC(=O)[C@H](CCCCN)NC(=O)[C@H](Cc2cnc[nH]2)NC(=O)[C@H]([C@@H](C)O)NC(=O)[C@H](CCCNC(=N)N)NC(=O)[C@H](CO)NC3=O)NC(=O)[C@H](CCCCN)NC(=O)[C@H](CC(=O)O)NC(=O)[C@H](CC(N)=O)NC(=O)[C@H](CC(=O)O)NC(=O)[C@@H]2CCCN2C1=O (H-DCLGFMRKCIPDNDKCCRPNLVCSRTHKWCKRVF-NH2; disulfide 2-17, 9-23, 16-30) | < 5.30 | –
CC[C@H](C)[C@@H]1NC(=O)[C@@H]2CSSC[C@@H]3NC(=O)[C@H](C(C)C)NC(=O)[C@H](CC(C)C)NC(=O)[C@H](CC(N)=O)NC(=O)[C@@H]4CCCN4C(=O)[C@H](CCCNC(=N)N)NC(=O)[C@H](CSSC[C@H](NC(=O)[C@@H](N)CC(=O)O)C(=O)N[C@@H](CC(C)C)C(=O)N[C@@H](Cc4c[nH]c5ccccc45)C(=O)N[C@@H](Cc4ccccc4)C(=O)N[C@@H](CCSC)C(=O)N[C@@H](CCCNC(=N)N)C(=O)N[C@@H](CCCCN)C(=O)N2)NC(=O)[C@H](CSSC[C@@H](C(=O)N[C@@H](CCCCN)C(=O)N[C@@H](Cc2ccc(O)cc2)C(=O)N[C@H](C(=O)N[C@@H](Cc2ccccc2)C(N)=O)C(C)C)NC(=O)[C@H](Cc2c[nH]c4ccccc24)NC(=O)[C@H](CCCCN)NC(=O)[C@H](Cc2cnc[nH]2)NC(=O)[C@H]([C@@H](C)O)NC(=O)[C@H](CCCNC(=N)N)NC(=O)[C@H](CO)NC3=O)NC(=O)[C@H](CCCCN)NC(=O)[C@H](CC(=O)O)NC(=O)[C@H](CC(N)=O)NC(=O)[C@H](CC(=O)O)NC(=O)[C@@H]2CCCN2C1=O (H-DCLWFMRKCIPDNDKCCRPNLVCSRTHKWCKYVF-NH2; disulfide 2-17, 9-23, 16-30) | < 5.30 | –
